The values below come from PubChem BioAssay AID624397 (The Scripps Research Institute Molecular Screening Center, 2012).

The subject of the experiment is MCF7 proliferation, sulforhodamine B absorbance, 7-10 days. Nature of the experiment: MCF7 cell proliferation inhibition, late-stage follow-up, counter-screen for AHR activator project, absorbance, set 2 (AID 624397). The method, boiled down:
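System: MCF7 cells | Quantity: 2,000 cells/well | Timing: Dosing from 24 h after plating, renewed every 48 h, 37 °C | Detection: SRB absorbance at 490 nm, 650 nm background removed | Measure: % of DMSO proliferation and Hill-fit IC50 | Control set: DMSO-treated cells as reference | Replication: at least triplicate wells per concentration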
On the technique in general: The purpose of a counterscreen is to sort out artefacts and off-target activity.

As for `Cc1ccc(-c2cc(-c3ccc(F)cc3)n[nH]2)c(O)c1`, the IC50 – broadly, the point on the concentration scale where inhibition reaches its midpoint – was 3 µM.

Turning to `Cc1ccc(-c2cc(-c3ccc(Cl)cc3)n[nH]2)c(O)c1`, the IC50 is 3 µM.

In the case of `Cc1ccc(-c2cc(-c3cccc(F)c3)n[nH]2)c(O)c1`, the half-inhibitory concentration (IC50) was 3 µM.
